# Laboratory results: ChEMBL document CHEMBL1165950, “Design and synthesis of new potent anticancer pyrazoles with high FLT3 kinase inhibitory selectivity” (Bioorg Med Chem, 2010)
# How the values were obtained:
# Format in all cases: functional
# U-251 = assay: Cytotoxicity against human U251 cells assessed as cell growth at 10 uM; conditions: read-out: Activity
# Summary of the method: (§1)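 NCI-60 screen: cells grown in RPMI 1640 with 5% FBS and 2 mM L-glutamine, plated at 5000–40,000 cells/well according to doubling time, and preincubated 24 h at 37 °C, 5% CO2. The single 10 µM dose (DMSO stock) was added, then incubated 48 h. Cells were TCA-fixed and stained with 0.4% SRB, read at 515 nm, and growth % calculated against time-zero and control plates.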
# HT-29 = assay: Cytotoxicity against human HT-29 cells assessed as cell growth at 10 uM; conditions: read-out: Activity
# Summary of the method: (§2)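 Single-dose NCI-60 screen at 10 µM. Cells were grown in RPMI 1640 with 5% FBS and 2 mM L-glutamine, then treated for 48 h at 37 °C. Protein was measured by SRB staining with absorbance at 515 nm. Percentage growth was recorded, and inhibition percentage was calculated as 100 minus growth percentage.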
# MDA-MB-435 = assay: Cytotoxicity against human MDA-MB-435 cells assessed as cell growth at 10 uM; conditions: read-out: Activity; summary of the method: as §1
# RXF 393 = assay: Cytotoxicity against human RXF393 cells assessed as cell growth at 10 uM; conditions: read-out: Activity; summary of the method: as §1
# SF-268 = assay: Cytotoxicity against human SF268 cells assessed as cell growth at 10 uM; conditions: read-out: Activity; summary of the method: as §1
# MDA-MB-231 = assay: Cytotoxicity against human MDA-MB-231 cells assessed as cell growth at 10 uM; conditions: read-out: Activity; summary of the method: as §1
# HCT-15 = assay: Cytotoxicity against human HCT15 cells assessed as cell growth at 10 uM; conditions: read-out: Activity; summary of the method: as §2
# HCC 2998 = assay: Cytotoxicity against human HCC2998 cells assessed as cell growth at 10 uM; conditions: read-out: Activity; summary of the method: as §2
# NCI-H322M = assay: Cytotoxicity against human NCI-H322M cells assessed as cell growth at 10 uM; conditions: read-out: Activity; summary of the method: as §1
# COLO 205 = assay: Cytotoxicity against human COLO205 cells assessed as cell growth at 10 uM; conditions: read-out: Activity; summary of the method: as §2
# HOP-62 = assay: Cytotoxicity against human HOP62 cells assessed as cell growth at 10 uM; conditions: read-out: Activity; summary of the method: as §2
# UACC-257 = assay: Cytotoxicity against human UACC257 cells assessed as cell growth at 10 uM; conditions: read-out: Activity; summary of the method: as §1
# [1] = Growth inhibition of human NCI60 cells at 10 uM after 48 hrs by sulforhodamine B assay relative to control; conditions: NCI60, 48 h, read-out: GI
# Summary of the method: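 Single-dose NCI screen at 10 µM across the 60-line panel, 48 h exposure at 37 °C after a 24 h preincubation. Adherent cells were fixed with cold TCA and stained with 0.4% SRB, and absorbance was read at 515 nm. Inhibition % was taken as 100 minus growth %, and the mean across all lines was reported.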
# SF-295 = assay: Cytotoxicity against human SF295 cells assessed as cell growth at 10 uM; conditions: read-out: Activity; summary of the method: as §1
# BT-549 = assay: Cytotoxicity against human BT549 cells assessed as cell growth at 10 uM; conditions: read-out: Activity; summary of the method: as §2
# CAKI-1 = assay: Cytotoxicity against human Caki1 cells assessed as cell growth at 10 uM; conditions: read-out: Activity; summary of the method: as §2
# SNB-19 = assay: Cytotoxicity against human SNB19 cells assessed as cell growth at 10 uM; conditions: read-out: Activity; summary of the method: as §1
# SF-539 = assay: Cytotoxicity against human SF539 cells assessed as cell growth at 10 uM; conditions: read-out: Activity; summary of the method: as §1
# SK-OV-3 = assay: Cytotoxicity against human SKOV3 cells assessed as cell growth at 10 uM; conditions: read-out: Activity; summary of the method: as §1
# ACHN = assay: Cytotoxicity against human ACHN cells assessed as cell growth at 10 uM; conditions: read-out: Activity; summary of the method: as §2
# SK-MEL-2 = assay: Cytotoxicity against human SK-MEL-2 cells assessed as cell growth at 10 uM; conditions: read-out: Activity; summary of the method: as §1
# A549 = assay: Cytotoxicity against human A549 cells assessed as cell growth at 10 uM; conditions: read-out: Activity; summary of the method: as §2
# UO-31 = assay: Cytotoxicity against human UO31 cells assessed as cell growth at 10 uM; conditions: read-out: Activity; summary of the method: as §1
# CCRF-CEM = assay: Cytotoxicity against human CCRF-CEM cells assessed as cell growth at 10 uM; conditions: read-out: Activity; summary of the method: as §2
# OVCAR-8 = assay: Cytotoxicity against human OVCAR8 cells assessed as cell growth at 10 uM; conditions: read-out: Activity; summary of the method: as §1
# EKVX = assay: Cytotoxicity against human EKVX cells assessed as cell growth at 10 uM; conditions: read-out: Activity; summary of the method: as §2
# DU-145 = assay: Cytotoxicity against human DU145 cells assessed as cell growth at 10 uM; conditions: read-out: Activity; summary of the method: as §2
# MCF7 = assay: Cytotoxicity against human MCF7 cells assessed as cell growth at 10 uM; conditions: read-out: Activity; summary of the method: as §1
# HCT-116 = assay: Cytotoxicity against human HCT116 cells assessed as cell growth at 10 uM; conditions: read-out: Activity; summary of the method: as §2
# HOP-92 = assay: Cytotoxicity against human HOP92 cells assessed as cell growth at 10 uM; conditions: read-out: Activity; summary of the method: as §2
# SK-MEL-28 = assay: Cytotoxicity against human SK-MEL-28 cells assessed as cell growth at 10 uM; conditions: read-out: Activity; summary of the method: as §1
# KM12 = assay: Cytotoxicity against human KM12 cells assessed as cell growth at 10 uM; conditions: read-out: Activity; summary of the method: as §1
# T47D = assay: Cytotoxicity against human T47D cells assessed as cell growth at 10 uM; conditions: read-out: Activity; summary of the method: as §1
# [2] = Cytotoxicity against human […] cells assessed as cell growth at 10 uM; conditions: read-out: Activity; summary of the method: as §1
# NCI-H23 = assay: Cytotoxicity against human NCI-H23 cells assessed as cell growth at 10 uM; conditions: read-out: Activity; summary of the method: as §1
# SW-620 = assay: Cytotoxicity against human SW620 cells assessed as cell growth at 10 uM; conditions: read-out: Activity; summary of the method: as §1
# M14 = assay: Cytotoxicity against human M14 cells assessed as cell growth at 10 uM; conditions: read-out: Activity; summary of the method: as §1
# SN12C = assay: Cytotoxicity against human SN12C cells assessed as cell growth at 10 uM; conditions: read-out: Activity; summary of the method: as §1
# PC-3 = assay: Cytotoxicity against human PC3 cells assessed as cell growth at 10 uM; conditions: read-out: Activity; summary of the method: as §1
# K562 = assay: Cytotoxicity against human K562 cells assessed as cell growth at 10 uM; conditions: read-out: Activity; summary of the method: as §2
# NCI-H226 = assay: Cytotoxicity against human NCI-H226 cells assessed as cell growth at 10 uM; conditions: read-out: Activity; summary of the method: as §1
# NCI-H460 = assay: Cytotoxicity against human NCI-H460 cells assessed as cell growth at 10 uM; conditions: read-out: Activity; summary of the method: as §1
# LOX IMVI = assay: Cytotoxicity against human LOXIMVI cells assessed as cell growth at 10 uM; conditions: read-out: Activity; summary of the method: as §1
# [3] = Cytotoxicity against human Hs 578T cells assessed as cell growth at 10 uM; conditions: read-out: Activity; summary of the method: as §2
# 786-0 = assay: Cytotoxicity against human 786-0 cells assessed as cell growth at 10 uM; conditions: read-out: Activity; summary of the method: as §2
# HL-60(TB) = assay: Cytotoxicity against human HL-60(TB) cells assessed as cell growth at 10 uM; conditions: read-out: Activity
# Summary of the method: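 NCI 60-cell panel screen at a single concentration of 10 µM. Cells are grown in RPMI 1640 with 5% FBS and 2 mM L-glutamine and read by SRB protein staining at 515 nm. Percent growth is measured relative to time-zero and untreated controls; inhibition % is 100 minus growth %.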
# MDA-MB-468 = assay: Cytotoxicity against human MDA-MB-468 cells assessed as cell growth at 10 uM; conditions: read-out: Activity; summary of the method: as §1
# UACC-62 = assay: Cytotoxicity against human UACC62 cells assessed as cell growth at 10 uM; conditions: read-out: Activity; summary of the method: as §1
# NCI-H522 = assay: Cytotoxicity against human NCI-H522 cells assessed as cell growth at 10 uM; conditions: read-out: Activity; summary of the method: as §1
# NCI/ADR-RES = assay: Cytotoxicity against human NCI/ADR-RES cells assessed as cell growth at 10 uM; conditions: read-out: Activity; summary of the method: as §1
# SNB-75 = assay: Cytotoxicity against human SNB75 cells assessed as cell growth at 10 uM; conditions: read-out: Activity; summary of the method: as §1
# OVCAR-4 = assay: Cytotoxicity against human OVCAR4 cells assessed as cell growth at 10 uM; conditions: read-out: Activity; summary of the method: as §1
# IGROV-1 = assay: Cytotoxicity against human IGROV1 cells assessed as cell growth at 10 uM; conditions: read-out: Activity; summary of the method: as §2
# SK-MEL-5 = assay: Cytotoxicity against human SK-MEL-5 cells assessed as cell growth at 10 uM; conditions: read-out: Activity; summary of the method: as §1
# OVCAR-3 = assay: Cytotoxicity against human OVCAR-3 cells assessed as cell growth at 10 uM; conditions: read-out: Activity; summary of the method: as §1
# Malme-3M = assay: Cytotoxicity against human MALME-3M cells assessed as cell growth at 10 uM; conditions: read-out: Activity; summary of the method: as §1
# OVCAR-5 = assay: Cytotoxicity against human OVCAR5 cells assessed as cell growth at 10 uM; conditions: read-out: Activity; summary of the method: as §1
# SR = assay: Cytotoxicity against human SR cells assessed as cell growth at 10 uM; conditions: read-out: Activity; summary of the method: as §1
# A498 = assay: Cytotoxicity against human A498 cells assessed as cell growth at 10 uM; conditions: read-out: Activity; summary of the method: as §2
# TK-10 = assay: Cytotoxicity against human TK10 cells assessed as cell growth at 10 uM; conditions: read-out: Activity; summary of the method: as §1
# MOLT-4 = assay: Cytotoxicity against human MOLT4 cells assessed as cell growth at 10 uM; conditions: read-out: Activity; summary of the method: as §1
smiles,measurement,setting,value
COc1cc(C)cc(-c2nn(CC#N)cc2-c2ccnc(-c3ccc(C(C)=O)cc3)c2)c1,growth at 10 µM,U-251,91.8%
same,growth at 10 µM,HT-29,79%
same,growth at 10 µM,MDA-MB-435,70%
same,growth at 10 µM,RXF 393,78.9%
same,growth at 10 µM,SF-268,110%
same,growth at 10 µM,MDA-MB-231,73.8%
same,growth at 10 µM,HCT-15,68.7%
same,growth at 10 µM,HCC 2998,76.8%
same,growth at 10 µM,NCI-H322M,102%
same,growth at 10 µM,COLO 205,66.8%
same,growth at 10 µM,HOP-62,94.4%
same,growth at 10 µM,UACC-257,82.7%
same,inhibition of growth at 10 µM,[1],18.2%
same,growth at 10 µM,SF-295,103%
same,growth at 10 µM,BT-549,93.5%
same,growth at 10 µM,CAKI-1,87.2%
same,growth at 10 µM,SNB-19,92.2%
same,growth at 10 µM,SF-539,81.9%
same,growth at 10 µM,SK-OV-3,89%
same,growth at 10 µM,ACHN,73.8%
same,growth at 10 µM,SK-MEL-2,89.1%
same,growth at 10 µM,A549,67.1%
same,growth at 10 µM,UO-31,79.1%
same,growth at 10 µM,CCRF-CEM,92.6%
same,growth at 10 µM,OVCAR-8,80.6%
same,growth at 10 µM,EKVX,104%
same,growth at 10 µM,DU-145,113%
same,growth at 10 µM,MCF7,27.6%
same,growth at 10 µM,HCT-116,76.6%
same,growth at 10 µM,HOP-92,81.7%
same,growth at 10 µM,SK-MEL-28,75.4%
same,growth at 10 µM,KM12,87.9%
same,growth at 10 µM,T47D,33.5%
same,growth at 10 µM,[2],82.9%
same,growth at 10 µM,NCI-H23,78.9%
same,growth at 10 µM,SW-620,94.7%
same,growth at 10 µM,M14,103%
same,growth at 10 µM,SN12C,83.6%
same,growth at 10 µM,PC-3,82.9%
same,growth at 10 µM,K562,70.6%
same,growth at 10 µM,NCI-H226,78.3%
same,growth at 10 µM,NCI-H460,106%
same,growth at 10 µM,LOX IMVI,78.1%
same,growth at 10 µM,[3],83.8%
same,growth at 10 µM,786-0,93.9%
same,growth at 10 µM,HL-60(TB),98.3%
same,growth at 10 µM,MDA-MB-468,11.3%
same,growth at 10 µM,UACC-62,64.6%
same,growth at 10 µM,NCI-H522,66.6%
same,growth at 10 µM,NCI/ADR-RES,73.8%
same,growth at 10 µM,SNB-75,46.4%
same,growth at 10 µM,OVCAR-4,58.6%
same,growth at 10 µM,IGROV-1,101%
same,growth at 10 µM,SK-MEL-5,39.7%
same,growth at 10 µM,OVCAR-3,108%
same,growth at 10 µM,Malme-3M,139%
same,growth at 10 µM,OVCAR-5,108%
same,growth at 10 µM,SR,78.4%
same,growth at 10 µM,A498,93%
same,growth at 10 µM,TK-10,95.2%
same,growth at 10 µM,MOLT-4,75.8%
